Assay: Toxicity liver stage against HepG2, at 10uM
Format: cell-based
Design: test concentration 10 uM, cell line HepG2-A16-CD81EGFP
Settings: human, HepG2-A16-CD81EGFP cells; read-out: INHIBITION
Summary of the method: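 Uninfected HepG2-A16-CD81EGFP cells, 3 × 10^3 per well, 1536-well, plated on prespotted compound at 10 μM final, parasite-free screening media added to match infected plates; puromycin 10 μM positive, DMSO 0.5% negative; run in parallel with 48 h PbLuc assay at 37 °C, 5% CO2; viability by CellTiter-Glo luminescence, normalized to controls.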

SMILES | cytotoxicity at 10 µM
CN(C)C(=O)CNC(=O)c1ccc(Cl)cc1F | -7.04%
CCOc1nnc(CN(C)CC2CCCN2c2cccnn2)s1 (stereo not given) | -10.7%
CCCc1n[nH]c(C2CN(CCn3cccn3)CCO2)n1 (stereo not given) | -11.3%
Cc1nc(C)n(C2CCCN(C(=O)c3ccc(F)cc3F)C2)n1 (stereo not given) | -2.9%
Cc1ccc(CNC(=O)C2=NOC3(CCCNC3)C2)cc1 (stereo not given) | 1.33%
CC1(C)CNC(=O)c2nc(CCN3CCOCC3)[nH]c2C1 | -10.7%
O=S1(=O)COCCN1Cc1ccc(Cl)c(Cl)c1 | 8.44%
COCc1noc(-c2ccc(N(C)Cc3cn(C)nc3C)nc2)n1 | -9.75%
CCCN(Cc1nc(-c2ccoc2)oc1C)CC1CCCO1 (stereo not given) | 2.4%
CCc1cc(NCCCN(C)C2CCCC2)ncn1 | 1.75%
O=C1OCCN1Cc1cccc(F)c1C(F)(F)F | 2.61%
O=C(CNC(Cn1cccn1)c1ccccc1)Nc1cnccn1 (stereo not given) | 7.34%
Cn1ccnc1SCCNC(=O)c1c[nH]nc1C1CCCCC1 | -4.68%
Cc1nc(C)n(CCNC2CCN(c3ncnc4c(C)csc34)CC2)n1 | 4.35%
CSCCC(=O)N1CCCC(c2nccn2Cc2ccncc2)C1 (stereo not given) | 9.33%
C[C@@H]1CN(c2cc(N3CCC(O)CC3)ncn2)C[C@@]1(O)C1CC1 | -1.79%
CN(C)S(=O)(=O)N1CC[C@]2(O)CCN(Cc3cc(F)cc(F)c3)C[C@@H]2C1 | -0.757%
Cc1cc(F)ccc1-c1cc(NCCO)nc2[nH]ccc12 | 21.7%
O=C(CCO)N[C@H]1CN(CC2CCC2)C[C@@H]1c1ccccc1 | -0.447%
Cc1cc(NCCc2nnc(N)s2)nc(-c2ccccc2)n1 | 6.9%
CCCn1c(C)c(CC(=O)NCC(N)=O)c2c1CC(C)(C)CC2=O | 2.03%
Cc1cccc(C(C(=O)NC(C)(C)CN2CCCC2)N(C)C)c1 (stereo not given) | -3.73%
Cc1ccc(OCCN(C)C(=O)CCCN2CCCC2=O)c(C)c1 | -8.38%
CNc1cc(C)nc(N2C[C@H](C3CC3)[C@@H](N)C2)n1 | -4.7%
Cc1cc(C(=O)N2CCCC2)ccc1NS(C)(=O)=O | 0.535%
CCN1CC(C(=O)N2CC(Oc3ccccc3F)C2)CC1=O (stereo not given) | -2.49%
O=C(NCCc1cccnc1)Nc1cc(C(F)(F)F)c[nH]c1=O | -12.2%
Cc1cnn(CC2CN(Cc3nnc(-c4ccccc4)o3)CCO2)c1 (stereo not given) | -6.61%

SMILES | cytotoxicity at 10 µM
O=C(CCOc1ccccc1)N1CCCC(n2cncn2)C1 (stereo not given) | -2.95%
O=C(c1ccc(OCC2CC2)nc1)N1CCCC(n2cccn2)C1 (stereo not given) | -12.4%
c1ncc2c(n1)CN(Cc1nc(-c3ccc4c(c3)OCO4)no1)CC2 | -10.4%
Cc1cc(C)n(-c2ccc(CNCc3cccc(C#N)c3)cn2)n1 | -10.2%
COC(=O)c1cc(C(=O)N2CCC(OC)CC2)n(-c2ccccc2)n1 | -15.1%
CCc1nc(CC(=O)N2CCn3c(nnc3C(F)(F)F)C2)cs1 | -9.29%
Cc1cc(NC(=O)NCC2CCOC2)no1 (stereo not given) | 4.43%
O=C(NCc1cccc2cccnc12)N1CCC(n2cncn2)CC1 | 0.722%
O=C(c1cnc(-c2ccco2)s1)N1CCCC1Cn1cccn1 (stereo not given) | -1.08%
COc1cccc(C(=O)N2CCCC(c3cc(C)[nH]n3)C2)c1OC (stereo not given) | -7.4%
Cc1csc(C2CCCCN2C(=O)CN(C)Cc2ccccc2)n1 (stereo not given) | 2.62%
CN1CC(=O)N(c2cccnc2)CC12CCN(C(=O)c1cccnc1)C2 (stereo not given) | 2.25%
c1csc(CN2CC(c3nc(-c4cnccn4)no3)C2)c1 | -8.28%
CN1CCN(C[C@@H]2OC[C@H]3CN(Cc4ccsc4)CC[C@H]32)CC1 | -11%
CCOC(=O)[C@]12CCCN(Cc3nccs3)C[C@H]1CN(CC(C)C)C2 | -2.85%
CN1CC(=O)N(c2ccsc2)CC12CCN(Cc1cnn(C)c1)C2 (stereo not given) | 0.0218%
Cc1ccc(CN2CCC3(CCC3NS(=O)(=O)c3ccccc3)CC2)o1 (stereo not given) | -2.97%
CN1CCN(c2ccc3ccc(C(=O)N4CCCCO4)cn23)CC1 | -7.3%
COCC(=O)N1CCOCC2(CCN(Cc3cccs3)C2)C1 (stereo not given) | -6.16%
CC(C)OCCCN(Cc1ccncc1)Cc1cccc(F)c1F | -15.3%
Cc1cc(CN2C[C@@H]3CCCO[C@@H]3[C@H](NS(C)(=O)=O)C2)no1 | 11.5%
Cc1nc(CN2CCO[C@H]3[C@@H](Oc4ccccn4)CC[C@@H]32)cs1 | 2.4%
CCS(=O)(=O)N1C[C@@H]2CN(Cc3cnn(C)c3)CCO[C@@H]2C1 | -0.646%
Cc1nc(CN2C[C@@H]3CN(C(=O)c4cnccn4)C[C@@H]3C2)cs1 | -8.97%
Cc1ccc(C(=O)N2C[C@H]3CC[C@@H](C2)N(Cc2ccccc2)C3)cn1 | -140%
O=C(Nc1ccccc1)N1C[C@@H]2C[C@H](C(=O)N3CCCC3)[C@H](C1)O2 | -3.29%
COc1ccc(-n2cc3[nH]c(=O)n(C(C)C)n3c2=O)cc1 | 2.03%

— ChEMBL document CHEMBL4513216, “Probing the Open Global Health Chemical Diversity Library for Multistage-Active Starting Points for Next-Generation Antimalarials” (ACS Infect Dis, 2020)
